Reference: ChEMBL document CHEMBL4609987, “Structure-activity relationship study of the pyridine moiety of isothiazolo[4,3-b]pyridines as antiviral agents targeting cyclin G-associated kinase” (Bioorg Med Chem, 2020)

Experiments:
[1] = molecular target: T1, Cyclin-G-associated kinase (Homo sapiens, UniProt O14976); assay: Inhibition of tracer 222 binding to recombinant human GST-tagged GAK (1 to 329 residues) expressed in insect cells incubated for 1 hr by Lanthascreen assay
T1 sequence (O14976 whole entry): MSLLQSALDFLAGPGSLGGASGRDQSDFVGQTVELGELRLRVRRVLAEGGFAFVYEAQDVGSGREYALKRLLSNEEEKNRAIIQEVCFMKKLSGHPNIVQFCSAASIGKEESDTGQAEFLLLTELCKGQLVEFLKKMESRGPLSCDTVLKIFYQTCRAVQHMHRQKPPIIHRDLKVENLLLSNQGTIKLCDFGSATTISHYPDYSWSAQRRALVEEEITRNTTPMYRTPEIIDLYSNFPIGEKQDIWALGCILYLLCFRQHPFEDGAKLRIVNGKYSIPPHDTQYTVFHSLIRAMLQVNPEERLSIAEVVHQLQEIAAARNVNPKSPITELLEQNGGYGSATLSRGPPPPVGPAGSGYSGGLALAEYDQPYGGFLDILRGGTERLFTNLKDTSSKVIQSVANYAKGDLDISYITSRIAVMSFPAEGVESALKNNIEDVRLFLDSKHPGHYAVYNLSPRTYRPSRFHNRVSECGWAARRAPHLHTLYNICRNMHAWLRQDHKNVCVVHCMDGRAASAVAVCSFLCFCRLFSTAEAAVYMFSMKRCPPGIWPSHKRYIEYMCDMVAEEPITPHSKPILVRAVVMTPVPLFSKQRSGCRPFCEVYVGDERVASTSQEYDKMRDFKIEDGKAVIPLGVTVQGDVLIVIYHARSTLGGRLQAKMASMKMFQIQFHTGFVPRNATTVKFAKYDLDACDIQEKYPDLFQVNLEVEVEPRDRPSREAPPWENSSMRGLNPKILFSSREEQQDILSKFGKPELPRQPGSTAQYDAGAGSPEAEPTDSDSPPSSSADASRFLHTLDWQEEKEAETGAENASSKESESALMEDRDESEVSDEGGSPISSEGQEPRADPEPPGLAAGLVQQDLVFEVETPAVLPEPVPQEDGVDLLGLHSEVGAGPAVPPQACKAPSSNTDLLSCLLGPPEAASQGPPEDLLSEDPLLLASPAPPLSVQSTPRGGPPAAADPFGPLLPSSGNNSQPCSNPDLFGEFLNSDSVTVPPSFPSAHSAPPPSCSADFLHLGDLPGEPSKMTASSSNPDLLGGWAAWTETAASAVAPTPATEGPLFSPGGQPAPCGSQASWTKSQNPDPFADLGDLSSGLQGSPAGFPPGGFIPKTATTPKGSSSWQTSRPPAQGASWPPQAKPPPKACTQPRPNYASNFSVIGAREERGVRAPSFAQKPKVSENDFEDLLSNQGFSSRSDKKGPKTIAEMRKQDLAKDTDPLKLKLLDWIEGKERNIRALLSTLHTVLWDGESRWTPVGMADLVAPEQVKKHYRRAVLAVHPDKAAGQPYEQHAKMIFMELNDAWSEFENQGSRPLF

dengue virus type 2 = assay: Antiviral activity against Dengue virus 2 infected in human HuH7 cells incubated for 48 hrs by luciferase reporter gene assay; conditions: Huh-7, 48 h
[2] = Cytotoxicity against human HuH7 cells assessed as reduction in cell viability incubated for 48 hrs by alamar blue reagent based cell viability assay; parameters: species or system Huh-7
Outline: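 Run in parallel on the same DENV2-infected Huh7 cultures (MOI 0.05, 4 h infection). Viability measured with AlamarBlue per the manufacturer's protocol, with fluorescence detected at 560 nm. CC50 calculated as the half-maximal cytotoxic concentration.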

| IC50 [1] [µM] | EC50 (dengue virus type 2) [µM] | Structure (SMILES) | CC50 at 48 h [2] [µM] |
| --- | --- | --- | --- |
|  | 8.85 | COc1cc(-c2cnc3c(N4C[C@@H](C)O[C@@H](C)C4)snc3c2)ccc1C(=O)N1CCCC1 | > 10 |
|  | 1.05 | COc1ccc(-c2ccc3nsc(N4C[C@@H](C)O[C@@H](C)C4)c3n2)cc1OC | > 10 |
|  | 5.83 | COc1cc(-c2cnc3c(N4C[C@@H](C)O[C@@H](C)C4)snc3c2)ccc1C(=O)NCc1ccccc1 | > 10 |
| > 0.37 |  | C[C@@H]1CN(c2snc3ccc(-c4ccc(C(F)(F)F)cc4)nc23)C[C@H](C)O1 |  |
| > 0.37 |  | COc1cc(-c2cnc3c(N4C[C@@H](C)O[C@@H](C)C4)snc3c2)ccc1C(=O)Nc1ccccc1 |  |
|  | 1.22 | C#Cc1cccc(Nc2ncnc3cc(OCCOC)c(OCCOC)cc23)c1 [ERLOTINIB] | > 10 |
|  | 10.1 | COc1cc(-c2cnc3c(N4C[C@@H](C)O[C@@H](C)C4)snc3c2)ccc1C(N)=O | > 10 |
| > 3.33 |  | COc1ccc(-c2cnc3c(N4C[C@@H](C)O[C@@H](C)C4)snc3c2)cn1 |  |
|  | > 10 | COc1cc(-c2cnc3c(N4C[C@@H](C)O[C@@H](C)C4)snc3c2)ccc1C(=O)O | > 10 |
| > 10 |  | C[C@@H]1CN(c2snc3cc(C#Cc4ccccc4)cnc23)C[C@H](C)O1 |  |
| > 3.33 |  | C[C@@H]1CN(c2snc3cc(/C=C/c4ccccc4)cnc23)C[C@H](C)O1 |  |
|  | > 10 | COc1cccc(-c2ccc3nsc(N4C[C@@H](C)O[C@@H](C)C4)c3n2)c1 | > 10 |

| Structure (SMILES) | IC50 [1] [µM] | EC50 (dengue virus type 2) [µM] | CC50 at 48 h [2] [µM] |
| --- | --- | --- | --- |
| COc1cc(-c2cnc3c(N4C[C@@H](C)O[C@@H](C)C4)snc3c2)ccc1N | 0.0394 | 0.82 | > 25 |
| COc1cc(-c2cnc3c(N4C[C@@H](C)O[C@@H](C)C4)snc3c2)cc(OC)c1OC |  | 2.79 | > 10 |
